Laboratory results taken from ChEMBL document CHEMBL4130405, “Iridoid Glycosides from the Twigs of Sambucus williamsii var. coreana and Their Biological Activities” (J Nat Prod, 2017).

Tested on: A549
Experiment: Cytotoxicity against human A549 cells after 48 hrs by SRB assay
Type: functional, cell-based
Details: A549, 48 h
How it was run: (§1)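 Cells from ATCC were seeded and left 24 h at 37 °C under 5% CO2. Attached cells were then exposed for 48 h to serial dilutions of 30, 10, 3, 1, 0.3 and 0.1 μM. Cells were fixed with cold 10% TCA at 4 °C for 1 h and stained with 0.4% SRB for 30 min at room temperature. Dye was solubilized in 10 mM Tris base (pH 10.5) and absorbance read at 520 nm. Etoposide served as positive control. IC50 is the mean ± SD of three independent experiments.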

`CC(C)CC(=O)O[C@@H]1OC=C(CO[C@@H]2O[C@H](CO)[C@@H](O)[C@H](O)[C@H]2OC(=O)/C=C\c2ccc(O)cc2)[C@H]2CC[C@](O)(CO)[C@@H]12` and `CC(C)CC(=O)O[C@@H]1OC=C(CO[C@@H]2O[C@H](CO)[C@@H](O)[C@H](O)[C@H]2OC(=O)/C=C/c2ccc(O)cc2)[C@H]2CC[C@](O)(CO)[C@@H]12` cannot be ordered by IC50: over 10 µM for the first, over 10 µM for the second.

First: CCC(C)C(=O)O[C@@H]1OC=C(CO[C@@H]2O[C@H](CO)[C@@H](O)[C@H](O)[C@H]2OC(=O)/C=C/c2ccc(O)cc2)[C@H]2CC[C@](O)(CO)[C@@H]12 (stereo not given in full)
Second: C=C1[C@@H]2O[C@@H](OC)[C@@H]3[C@@H](O2)[C@@H](O)C[C@H]13
The IC50 of the first is lower: 3.8 µM for the first, over 10 µM for the second. The first is the more potent here.

With `C=C1[C@@H]2O[C@@H](OC)[C@@H]3[C@H](CC[C@H]13)O2` the IC50 was over 10 µM.

Tested on: BT-549
Experiment: Cytotoxicity against human BT549 cells after 48 hrs by SRB assay
Type: functional, cell-based
Details: BT-549, 48 h
How it was run: as §1

Compared with `CC(C)CC(=O)O[C@@H]1OC=C(CO[C@@H]2O[C@H](CO)[C@@H](O)[C@H](O)[C@H]2OC(=O)/C=C\c2ccc(O)cc2)[C@H]2CC[C@](O)(CO)[C@@H]12`, `CC(C)CC(=O)O[C@@H]1OC=C(CO[C@@H]2O[C@H](CO)[C@@H](O)[C@H](O)[C@H]2OC(=O)/C=C/c2ccc(O)cc2)[C@H]2CC[C@](O)(CO)[C@@H]12` is higher in IC50: 8.7 µM for the first, over 10 µM for the second. The first is the more potent here.

Going from `CCC(C)C(=O)O[C@@H]1OC=C(CO[C@@H]2O[C@H](CO)[C@@H](O)[C@H](O)[C@H]2OC(=O)/C=C/c2ccc(O)cc2)[C@H]2CC[C@](O)(CO)[C@@H]12` (stereo not given in full) to `C=C1[C@@H]2O[C@@H](OC)[C@@H]3[C@@H](O2)[C@@H](O)C[C@H]13`, the IC50 rises from 1.3 µM to over 10 µM. The first is the more potent here.

In the case of `C=C1[C@@H]2O[C@@H](OC)[C@@H]3[C@H](CC[C@H]13)O2`, the IC50 is reported as over 10 µM.

Tested on: not listed separately
Experiment: Cytotoxicity against rat C6 cells assessed as cell viability at 20 uM after 24 hrs by MTT assay relative to control
Type: cell-based
Details: read-out: Activity
How it was run: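 C6 glioma cells were kept in DMEM with 10% FBS and seeded at 1 × 10^5 cells/well. After 24 h, cells were treated with 20 μM compound in DMEM with 2% FBS for 24 h. MTT reagent was added for 1 h at 37 °C, formazan dissolved in DMSO and absorbance read at 570 nm. Results are percent, mean ± SD of three independent experiments.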

In order of rising viability at 24 h, 20 µM:
1. CCC(C)C(=O)O[C@@H]1OC=C(CO[C@@H]2O[C@H](CO)[C@@H](O)[C@H](O)[C@H]2OC(=O)/C=C/c2ccc(O)cc2)[C@H]2CC[C@](O)(CO)[C@@H]12 (stereo not given in full)  101%
2. CC(C)CC(=O)O[C@@H]1OC=C(CO[C@@H]2O[C@H](CO)[C@@H](O)[C@H](O)[C@H]2OC(=O)/C=C\c2ccc(O)cc2)[C@H]2CC[C@](O)(CO)[C@@H]12  102%
3. C=C1[C@@H]2O[C@@H](OC)[C@@H]3[C@H](CC[C@H]13)O2  106%
4. C=C1[C@@H]2O[C@@H](OC)[C@@H]3[C@@H](O2)[C@@H](O)C[C@H]13  111%
5. CC(C)CC(=O)O[C@@H]1OC=C(CO[C@@H]2O[C@H](CO)[C@@H](O)[C@H](O)[C@H]2OC(=O)/C=C/c2ccc(O)cc2)[C@H]2CC[C@](O)(CO)[C@@H]12  115%

Tested on: SK-OV-3
Experiment: Cytotoxicity against human SKOV3 cells after 48 hrs by SRB assay
Type: functional, cell-based
Details: SK-OV-3, 48 h
How it was run: as §1

`CC(C)CC(=O)O[C@@H]1OC=C(CO[C@@H]2O[C@H](CO)[C@@H](O)[C@H](O)[C@H]2OC(=O)/C=C\c2ccc(O)cc2)[C@H]2CC[C@](O)(CO)[C@@H]12` and `CC(C)CC(=O)O[C@@H]1OC=C(CO[C@@H]2O[C@H](CO)[C@@H](O)[C@H](O)[C@H]2OC(=O)/C=C/c2ccc(O)cc2)[C@H]2CC[C@](O)(CO)[C@@H]12` cannot be ordered by IC50: over 10 µM for the first, over 10 µM for the second.

Compared with `CCC(C)C(=O)O[C@@H]1OC=C(CO[C@@H]2O[C@H](CO)[C@@H](O)[C@H](O)[C@H]2OC(=O)/C=C/c2ccc(O)cc2)[C@H]2CC[C@](O)(CO)[C@@H]12` (stereo not given in full), `C=C1[C@@H]2O[C@@H](OC)[C@@H]3[C@@H](O2)[C@@H](O)C[C@H]13` is higher in IC50: 1.9 µM for the first, over 10 µM for the second. The first is the more potent here.

`C=C1[C@@H]2O[C@@H](OC)[C@@H]3[C@H](CC[C@H]13)O2` showed an IC50 of over 10 µM.

Tested on: not listed separately
Experiment: Cytotoxicity against mouse BV2 cells assessed as cell viability at 20 uM by MTT assay relative to control
Type: cell-based, BV-2
Details: read-out: Activity
How it was run: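 Viability of LPS-activated BV-2 cells was measured after 24 h treatment with 20 μM compound. Read-out was MTT, expressed as percent. Values are means ± SD of three independent experiments.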

In order of rising viability at 20 µM:
1. C=C1[C@@H]2O[C@@H](OC)[C@@H]3[C@@H](O2)[C@@H](O)C[C@H]13  36%
2. CC(C)CC(=O)O[C@@H]1OC=C(CO[C@@H]2O[C@H](CO)[C@@H](O)[C@H](O)[C@H]2OC(=O)/C=C/c2ccc(O)cc2)[C@H]2CC[C@](O)(CO)[C@@H]12  102%
3. CC(C)CC(=O)O[C@@H]1OC=C(CO[C@@H]2O[C@H](CO)[C@@H](O)[C@H](O)[C@H]2OC(=O)/C=C\c2ccc(O)cc2)[C@H]2CC[C@](O)(CO)[C@@H]12  103%
4. C=C1[C@@H]2O[C@@H](OC)[C@@H]3[C@H](CC[C@H]13)O2  104%
5. CCC(C)C(=O)O[C@@H]1OC=C(CO[C@@H]2O[C@H](CO)[C@@H](O)[C@H](O)[C@H]2OC(=O)/C=C/c2ccc(O)cc2)[C@H]2CC[C@](O)(CO)[C@@H]12 (stereo not given in full)  136%

Tested on: SK-MEL-2
Experiment: Cytotoxicity against human SK-MEL-2 cells after 48 hrs by SRB assay
Type: functional, cell-based
Details: SK-MEL-2, 48 h
How it was run: as §1

First: CC(C)CC(=O)O[C@@H]1OC=C(CO[C@@H]2O[C@H](CO)[C@@H](O)[C@H](O)[C@H]2OC(=O)/C=C\c2ccc(O)cc2)[C@H]2CC[C@](O)(CO)[C@@H]12
Second: CC(C)CC(=O)O[C@@H]1OC=C(CO[C@@H]2O[C@H](CO)[C@@H](O)[C@H](O)[C@H]2OC(=O)/C=C/c2ccc(O)cc2)[C@H]2CC[C@](O)(CO)[C@@H]12
The IC50 of the first is lower: 8.4 µM for the first, over 10 µM for the second.

Compared with `CCC(C)C(=O)O[C@@H]1OC=C(CO[C@@H]2O[C@H](CO)[C@@H](O)[C@H](O)[C@H]2OC(=O)/C=C/c2ccc(O)cc2)[C@H]2CC[C@](O)(CO)[C@@H]12` (stereo not given in full), `C=C1[C@@H]2O[C@@H](OC)[C@@H]3[C@@H](O2)[C@@H](O)C[C@H]13` is higher in IC50: 1.4 µM for the first, over 10 µM for the second. The first is the more potent here.

In the case of `C=C1[C@@H]2O[C@@H](OC)[C@@H]3[C@H](CC[C@H]13)O2`, the IC50 is reported as over 10 µM.

Tested on: C6
Experiment: Induction of NGF secretion in rat C6 cells at 20 uM after 24 hrs by ELISA relative to control
Type: functional
Details: not given
How it was run: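 C6 glioma cells were seeded at 1 × 10^5 cells/well in DMEM with 10% FBS. After 24 h, cells were exposed to 20 μM compound in DMEM with 2% FBS for 24 h. NGF secreted into the conditioned medium was measured by ELISA as percent of untreated control (100%). 6-Shogaol served as positive control. Data are mean ± SD of three independent experiments in triplicate.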

In order of rising Activity:
1. CC(C)CC(=O)O[C@@H]1OC=C(CO[C@@H]2O[C@H](CO)[C@@H](O)[C@H](O)[C@H]2OC(=O)/C=C/c2ccc(O)cc2)[C@H]2CC[C@](O)(CO)[C@@H]12  130.4%
2. C=C1[C@@H]2O[C@@H](OC)[C@@H]3[C@H](CC[C@H]13)O2  133.4%
3. CCC(C)C(=O)O[C@@H]1OC=C(CO[C@@H]2O[C@H](CO)[C@@H](O)[C@H](O)[C@H]2OC(=O)/C=C/c2ccc(O)cc2)[C@H]2CC[C@](O)(CO)[C@@H]12 (stereo not given in full)  145.4%
4. CC(C)CC(=O)O[C@@H]1OC=C(CO[C@@H]2O[C@H](CO)[C@@H](O)[C@H](O)[C@H]2OC(=O)/C=C\c2ccc(O)cc2)[C@H]2CC[C@](O)(CO)[C@@H]12  147%
5. C=C1[C@@H]2O[C@@H](OC)[C@@H]3[C@@H](O2)[C@@H](O)C[C@H]13  152.6%

Tested on: BV-2
Experiment: Antineuroinflammatory activity in mouse BV2 cells assessed as inhibition of LPS-induced nitric oxide production pretreated for 30 mins followed by LPS-stimulation after 24 hrs by Griess assay
Type: functional, cell-based
Details: not given
How it was run: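 BV-2 microglia were pretreated with compound for 30 min, then stimulated with LPS (100 ng/mL) for 24 h. Nitrite in the supernatant was mixed with an equal volume of Griess reagent (1% sulfanilamide, 0.1% naphthylethylenediamine in 5% phosphoric acid) for 10 min and read at 570 nm. Values were quantified against a sodium nitrite standard curve. L-NMMA served as positive control. IC50 is the concentration giving 50% inhibition of NO production; three independent experiments.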

First: CC(C)CC(=O)O[C@@H]1OC=C(CO[C@@H]2O[C@H](CO)[C@@H](O)[C@H](O)[C@H]2OC(=O)/C=C\c2ccc(O)cc2)[C@H]2CC[C@](O)(CO)[C@@H]12
Second: CC(C)CC(=O)O[C@@H]1OC=C(CO[C@@H]2O[C@H](CO)[C@@H](O)[C@H](O)[C@H]2OC(=O)/C=C/c2ccc(O)cc2)[C@H]2CC[C@](O)(CO)[C@@H]12
The IC50 of the first is lower: 0.9 to 0.95 µM for the first, 45.5 µM for the second.

First: CCC(C)C(=O)O[C@@H]1OC=C(CO[C@@H]2O[C@H](CO)[C@@H](O)[C@H](O)[C@H]2OC(=O)/C=C/c2ccc(O)cc2)[C@H]2CC[C@](O)(CO)[C@@H]12 (stereo not given in full)
Second: C=C1[C@@H]2O[C@@H](OC)[C@@H]3[C@@H](O2)[C@@H](O)C[C@H]13
The IC50 of the first is lower: 1.25 to 1.3 µM for the first, 110 µM for the second. The first is the more potent here.

For `C=C1[C@@H]2O[C@@H](OC)[C@@H]3[C@H](CC[C@H]13)O2`, the IC50 was 94.2 µM.
